Assay results collected from several papers.
Compare with care: the assays were run in different laboratories.
Target: Serine/threonine-protein kinase Nek6 (NEK6, Homo sapiens, UniProt Q9HC98)

`COc1ncccc1-c1cnn2ccc(N3CCN(C(=O)OC(C)C)CC3)nc12` gave a remaining binding of 68% (binding; competition with immobilised ligand; 1 µM).
For `Nc1ncc(-c2nc(N3CCOCC3)nc(N3CCOCC3)n2)c(C(F)F)n1`, the remaining binding was 100% (binding; competition with immobilised ligand; 10 µM).
`Cn1cncc1[C@](O)(COc1ccc(C#N)cc1-c1ccc(OC(F)(F)F)cc1)c1ccc(C#N)cc1` has a remaining binding of 95% (cell-free assay; competition with immobilised ligand; 1 µM).
For `Cn1cc(-c2cc(F)cc(N3CCn4c(cc5c4CCCC5)C3=O)c2CO)cc(Nc2ccc(N3CCN(C4COC4)CC3)cn2)c1=O`, the inhibition was 6% (enzyme activity; inhibitor; 0.1 µM).
With `Cc1nn(C)cc1-c1nc2c(N3CCN(Cc4ccc(Cl)cc4)CC3)c(Cl)cnc2[nH]1` the remaining binding was 100% (binding; competition with immobilised ligand; 1 µM).
`O=c1[nH]c2ccccc2n1C1CCN(Cc2ccc(-c3[nH]c4cc5ncnc5cc4nc3-c3ccccc3)cc2)CC1` has a remaining signal of 98.2% (cell-free assay; 0.5 µM).
`Cn1cc(-c2cccc(N3CCc4c(sc5c4CC(C)(C)C5)C3=O)c2CO)cc(Nc2ccncn2)c1=O` has an inhibition of 4% (enzyme activity; inhibitor; 1 µM).
The remaining activity of `O=C1Nc2ccc3ncsc3c2/C1=C/c1cnc[nH]1` is reported as 93.2% (enzyme activity; inhibitor; 0.5 µM).
For `N#CC1(c2ccccn2)CCN(Cc2cc(C(=O)O)c(=O)n3ccccc23)CC1`, the remaining binding was 100% (cell-free assay; competition with immobilised ligand; 1 µM).
`COc1cc(Nc2ncc(F)c(Nc3ccc4c(n3)NC(=O)C(C)(C)O4)n2)cc(OC)c1OC` gave an inhibition of 100% (binding; competition with immobilised ligand; 10 µM).
